A selection: hits, their analogues and other compounds. The true share with any hit is near 1.9%.
bCat nuc transl = beta-catenin nuclear translocation modulation. 190,000 compounds, 0.3% hits. HeLa beta-catenin nuclear translocation, immunofluorescence imaging. nuclear translocation activity, % at 5 µM. AID 1665;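 active = nuclear translocation activity above 50% at 5 µM, with a well cell count of 50 or more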;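 also: per-cell ratio of nuclear to cytoplasmic median beta-catenin stain intensity; plate controls were DMSO negative control for no effect and GSK-3 inhibitor IX positive control for full effect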
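Signal – beta-catenin immunofluorescence imaging with DAPI · Test system – human HeLa cell line · Dosing – 5 µM primary single dose, 0.1% DMSO, 0.02–20 µM confirmation series · Measure – % activation, nuclear-to-cytoplasmic median beta-catenin signal ratio per cell · Incubation – 24 h compound exposure at 37°C, 5% CO2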
Tb hexokinase = T. brucei hexokinase 1 inhibition; inhibition, % at 10 µM; recombinant TbHK1, G6PDH-coupled NADH A340; 220,000 compounds, 0.11% hits; AID 1430;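 active = inhibition of 50% or more in the single-dose primary screen; inactive = inhibition below 50%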
Ins promoter up = MIN6 insulin promoter up-regulation; MIN6 insulin promoter-GFP reporter, high-content imaging; hits give high values; z-score at 5 µM; 190,000 compounds, 0.3% hits; AID 1625;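 active = z-score above 3 at 5 µM with at least 500 cells counted in the well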
MT stabilize HCS = microtubule stabilization, imaging screen. HeLa tubulin immunostaining HCS, 24 h; share of cells brighter than vehicle mean+2SD. % tubulin-high responders, % at 10 µM. 200,000 compounds, 0.83% hits. AID 2205;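 active = plate Z-score above 3 for both tubulin-high and condensed-nucleus cell shares, with cell loss under 80%, at 10 µM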;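 also: anti alpha tubulin signal scored within the nucleus-defined area of each cell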
Autophagy HCS = modulators of autophagy; MEF GFP-LC3 puncta imaging; test concentration mostly 10 µM; calls only at 10 µM (by protocol); 190,000 compounds, 0.98% hits; AID 463193;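 active = percentage of spot-positive cells more than 3 SD above its plate mean, without a fluorescence outlier flag or 80% toxicity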;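 also: spot-positive cell cutoff set from DMSO-treated cells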
The depositor's hits bear a star.

For O=C(N/N=C/c1ccc[nH]1)c1ccccc1[N+](=O)[O-] the results were Tb hexokinase -28, Ins promoter up 0.07, MT stabilize HCS 3 and Autophagy HCS inactive.
Screening COc1cccc(C2NC(=S)NC(C)=C2C(=O)c2ccccc2)c1OC (configuration not stated) returned bCat nuc transl 132*, Tb hexokinase -18, Ins promoter up 0.56, MT stabilize HCS 24* and Autophagy HCS inactive.
For COc1ccc(-c2noc(=O)n2Cc2cc(C)ccc2C)cc1 the results were bCat nuc transl 4, Tb hexokinase -2, Ins promoter up -0.65, MT stabilize HCS 11* and Autophagy HCS inactive.
For CN(C)C=Nc1nonc1-c1ncn[nH]1 the results were bCat nuc transl -7, Tb hexokinase 45, Ins promoter up 0.46, MT stabilize HCS 5 and Autophagy HCS active.
For O=C(CC1(O)C(=O)N(Cc2cccc3ccccc23)c2ccccc21)c1cccnc1 (configuration not stated) the results were bCat nuc transl -2, Tb hexokinase -9, MT stabilize HCS 3 and Autophagy HCS active.
Screening c1ccc(CNc2ncnc3c2cnn3Cc2ccccc2)cc1 returned bCat nuc transl 0, Tb hexokinase 1, Ins promoter up 0.29, MT stabilize HCS 44* and Autophagy HCS inactive.
COc1cc2c(cc1OC)CN(C(C)C(=O)N1CCc3ccccc31)CC2 (configuration not stated) was read as Tb hexokinase -7, MT stabilize HCS 47* and Autophagy HCS inactive.
For CC(C)c1ccc2c(c1)[C@H]1OCC[C@H]1[C@@H](c1cccs1)N2 the results were bCat nuc transl 36, Tb hexokinase 1, Ins promoter up -0.37, MT stabilize HCS 20* and Autophagy HCS active.
Screening COc1ccc(CNC(=O)C(C)N2C(=O)COc3ccc(C)cc32)c(OC)c1 (configuration not stated) returned bCat nuc transl 0 and Tb hexokinase -8.
`N#CCCn1cc(C(=O)O)c(-c2cccs2)n1` gave bCat nuc transl 1, Tb hexokinase 13, Ins promoter up 0.04, MT stabilize HCS 4 and Autophagy HCS inactive.
COc1ccc(/C=C/C(=O)C2CC2)cc1COc1cccc(C)c1C was read as bCat nuc transl 0, Tb hexokinase -24 and Ins promoter up -0.23.
For CN(C)S(=O)(=O)c1cccc(NC(=O)CSc2nnnn2-c2ccccc2)c1 the results were bCat nuc transl 0, Tb hexokinase 1 and Ins promoter up 0.
For CCn1c(=O)cc(SCC(=O)NCc2ccc(C)cc2)c2ccccc21 the results were bCat nuc transl 0, Tb hexokinase 3, Ins promoter up 0.6, MT stabilize HCS 31* and Autophagy HCS inactive.
Screening COc1cc(C2C(C#N)=C(N)Oc3cc(O)ccc32)cc2c1OCO2 (configuration not stated) returned bCat nuc transl 3, Tb hexokinase -1, Ins promoter up 0.32, MT stabilize HCS 16* and Autophagy HCS inactive.
`COC(=O)CN1C(=S)N(c2ccc(OC)cc2)C(=O)/C1=C/c1cccs1` gave bCat nuc transl -1, Tb hexokinase 33, Ins promoter up 0.55, MT stabilize HCS 3 and Autophagy HCS inactive.
`COc1ccccc1NC(=O)CC(=O)CSc1nnc(-c2ccc(C)cc2)n1C` gave bCat nuc transl 0, Tb hexokinase -2, Ins promoter up 0.03, MT stabilize HCS 4 and Autophagy HCS inactive.
For O=C1C2CC=CCC2C(=O)N1c1ccc(N2CCN(c3ccccn3)CC2)c([N+](=O)[O-])c1 (configuration not stated) the results were bCat nuc transl 0, Tb hexokinase -7, Ins promoter up -0.39, MT stabilize HCS 5 and Autophagy HCS inactive.
For O=C(Nc1cccc(NC(=O)c2ccc(-c3ccc(Br)cc3)o2)c1)c1ccccc1 the results were bCat nuc transl -4, Tb hexokinase -11, Ins promoter up 0.08, MT stabilize HCS 18* and Autophagy HCS inactive.
COc1ccc(Nc2nc(-c3cccc([N+](=O)[O-])c3)nc3ccccc23)cc1 was read as bCat nuc transl -1, Tb hexokinase -14, Ins promoter up -0.35, MT stabilize HCS 8 and Autophagy HCS inactive.
Screening CCOC(=O)C(=Cc1cc(=O)c(OC)co1)C(=O)OCC returned bCat nuc transl 0, Tb hexokinase 2, Ins promoter up inconclusive, MT stabilize HCS 25* and Autophagy HCS inactive.
For COc1ccc(/C=N/n2c(SC)nnc2-c2ccccc2)c(OC)c1OC the results were bCat nuc transl 92*, Tb hexokinase -20, Ins promoter up 0.38, MT stabilize HCS 11 and Autophagy HCS inactive.
For Cc1nc(-c2ccccc2)sc1C1(C)CC(c2ccc(OC(F)(F)F)cc2)=NO1 (configuration not stated) the results were bCat nuc transl 0, Tb hexokinase -3 and Ins promoter up -0.39.
`NC(Cc1ccccc1)C(O)(c1ccccc1)c1ccccc1` (configuration not stated) gave bCat nuc transl -1, Tb hexokinase 4, Ins promoter up -0.14, MT stabilize HCS 3 and Autophagy HCS inactive.
`CSc1cc(-c2ccccc2)n(Cc2c(Cl)cccc2Cl)c(=O)c1C#N` gave Tb hexokinase -34, Ins promoter up -1.9, MT stabilize HCS 40* and Autophagy HCS inactive.
For O=[N+]([O-])c1cccc(CNc2ccc3c(c2)CCC3)c1 the results were Tb hexokinase -1, Ins promoter up -0.32, MT stabilize HCS 2 and Autophagy HCS inactive.
`CCCN1C(=O)c2cccc3c(N4CCCCC4)ccc(c23)C1=O` gave bCat nuc transl -2, Tb hexokinase 34, MT stabilize HCS 1 and Autophagy HCS active.
`Cc1c(Cc2ccc3c(c2)OCO3)sc(NC(=O)C(C)(C)C)c1C#N` gave bCat nuc transl -1, Tb hexokinase -2, Ins promoter up -1.1, MT stabilize HCS 22* and Autophagy HCS inactive.
Cc1ccc(OCC(=O)Nc2ccc(CN3CCCCC3)cc2)c(C)c1 was read as bCat nuc transl 0, Tb hexokinase 5, Ins promoter up -0.25, MT stabilize HCS 7 and Autophagy HCS inactive.
For CCOc1ccc(-c2n[nH]c(C)c2-c2ccccc2OC)c(O)c1 the results were bCat nuc transl 3, Tb hexokinase -3, Ins promoter up -0.91, MT stabilize HCS 27* and Autophagy HCS inactive.
Screening O=C(NC1CCCC1)C(c1ccc(F)cc1)N(Cc1ccc(Cl)cc1)C(=O)CCl (configuration not stated) returned bCat nuc transl -1, Tb hexokinase 36, Ins promoter up 0.52, MT stabilize HCS 1 and Autophagy HCS active.
S=C(Nc1ccccc1)Nc1ccc(Cl)cn1 was read as bCat nuc transl -3, Tb hexokinase 9, Ins promoter up 0.25, MT stabilize HCS 4 and Autophagy HCS inactive.
For O=C(CCCn1c(=O)oc2ccccc21)N1CCc2ccccc2C1 the results were bCat nuc transl -4, Tb hexokinase -2, Ins promoter up 0.11, MT stabilize HCS 6 and Autophagy HCS active.
